Results published in ChEMBL document CHEMBL1138081, “New furan side tetracyclic allopsoralen derivatives: synthesis and photobiological evaluation” (J Med Chem, 2006).

Legend:
[1] = test system: HL-60; assay: Antiproliferative activity against HL60 cells in dark; format: functional, cell-based; conditions: Homo sapiens
How it was run: (§1)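 HL-60 cells (10^5 per well) were grown in RPMI 1640 with 15% heat-inactivated FCS and antibiotics at 37 °C in 5% CO2. After 24 h, compound was added in complete medium. For the irradiated arm, cells were kept 1 h in the dark, then given 0.789 J cm-2 UVA (365 nm lamps). Cells were incubated a further 24 h and viability read by trypan blue. IC50 is the concentration giving 50% fewer cells than control.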

[2] = test system: HeLa; assay: Antiproliferative activity against HeLa cells in dark; format: functional, cell-based; conditions: Homo sapiens
How it was run: (§2)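 HeLa cells (10^5 per well) were grown in F-12 with 10% heat-inactivated FCS at 37 °C in 5% CO2. After 24 h, medium was swapped for phenol-red-free DMEM with compound. For UVA, cells were irradiated after 1 h at 0.789 J cm-2 (365 nm), then the drug medium was replaced with complete F-12 for 24 h. In the dark arm, cells stayed 24 h with compound in complete F-12. IC50 is the concentration giving 50% fewer cells than control.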

[3] = organism: Cavia porcellus; assay: Phototoxicity in albino Dunkin-Hartley guinea pig skin assessed as formation of erythema at 0.14 umol/cm2; format: organism-based, Zone of skin; conditions: in vivo, topical_or_ocular
How it was run: (§3)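 Depilated albino outbred Dunkin-Hartley guinea pigs received the compound as an ethanol solution applied topically to the skin. Animals were kept 45 min in the dark, then the treated skin was irradiated with 20 kJ m-2 UVA. Erythema was scored after 48 h.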

[4] = test system: HeLa; assay: Antiproliferative activity against HeLa cells in presence of 0.789 J/cm2 UVA light; format: functional, cell-based; conditions: Homo sapiens, light or radiation study; how it was run: as §2
[5] = test system: HL-60; assay: Antiproliferative activity against HL60 cells in presence of 0.789 J/cm2 UVA light; format: functional, cell-based; conditions: Homo sapiens, HL-60, light or radiation study; how it was run: as §1
[6] = test system: Cavia porcellus; assay: Phototoxicity in albino Dunkin-Hartley guinea pig skin assessed as formation of erythema with edema at 0.046 umol/cm2; format: organism-based, Zone of skin; conditions: in vivo, topical_or_ocular; how it was run: as §3
[7] = organism: Cavia porcellus; assay: Phototoxicity in albino Dunkin-Hartley guinea pig skin assessed as formation of erythema at […]; format: organism-based, Zone of skin; conditions: in vivo, topical_or_ocular; how it was run: as §3
[8] = target: DNA topoisomerase II (Homo sapiens) (UniProt P11388+Q02880); assay: Inhibition of topoisomerase 2 by ATP-dependent decatenation of kinetoplast DNA; format: protein assay
How it was run: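 Human topoisomerase II (1 U) was incubated with 0.15 µg kinetoplast DNA and compound (1, 2, 4, 8 µM) in 20 µL for 1 h at 37 °C. The reaction was stopped with stop buffer plus proteinase K 50 µg/mL for 30 min at 37 °C. Decatenation was read on a 1% agarose gel with ethidium bromide 0.5 µg/mL in TAE, pH 8.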

## COc1cc2oc(=O)cc(C)c2c2oc3c(c12)CCCC3
[1]
  IC50: > 20 µM
[2]
  IC50: > 20 µM
[3]
  Activity: Not Active
[4]
  IC50: > 20 µM
[5]
  IC50: > 20 µM

## Cc1cc(=O)oc2cc(OCCCN(C)C)c3c4c(oc3c12)CCCC4
[1]
  IC50: 7.9 µM
[2]
  IC50: > 20 µM
[3]
  Activity: Not Active
[4]
  IC50: 0.4 µM
[5]
  IC50: 0.61 µM

## COc1c2occc2cc2ccc(=O)oc12 [METHOXSALEN]
[1]
  IC50: > 20 µM
[2]
  IC50: > 20 µM
[6]
  Activity: Active

## Cc1cc(=O)oc2cc(OCCCN(C)C)c3c4ccccc4oc3c12
[1]
  IC50: 0.48 µM
[2]
  IC50: 3.5 µM
[6]
  Activity: Active
[7]
  Activity: Not Active
[4]
  IC50: 0.0043 µM
[5]
  IC50: 0.0105 µM
[8]
  inhibition: Dose-dependent effect

## COc1cc2oc(=O)cc(C)c2c2oc3ccccc3c12
[1]
  IC50: > 20 µM
[2]
  IC50: > 20 µM
[3]
  Activity: Not Active
[4]
  IC50: > 20 µM
[5]
  IC50: > 20 µM

## Cc1cc(=O)oc2cc(O)c3c4ccccc4oc3c12
[1]
  IC50: > 20 µM
[2]
  IC50: > 20 µM
[3]
  Activity: Not Active
[4]
  IC50: > 20 µM
[5]
  IC50: > 20 µM

## Cc1cc(=O)oc2cc(O)c3c4c(oc3c12)CCCC4
[1]
  IC50: > 20 µM
[2]
  IC50: > 20 µM
[3]
  Activity: Not Active
[4]
  IC50: > 20 µM
[5]
  IC50: > 20 µM
